Laboratory results reported in ChEMBL document CHEMBL4715721, “Synthesis and optimization of novel allylated mono-carbonyl analogs of curcumin (MACs) act as potent anti-inflammatory agents against LPS-induced acute lung injury (ALI) in rats” (Eur J Med Chem, 2016).
In brackets after ≈: the same amount, converted by molar mass.

Experiments:
[1] = Cytotoxicity against human HL7702 cells assessed as cell survival rate at 10 uM incubated for 24 hrs by MTT assay; format: cell-based; conditions: HL7702 (L02) cells, read-out: Activity
Method in brief: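 HL-7702 human normal hepatic cells exposed to 10 μM compound for 24 h; viability measured by MTT assay and given as survival rate, mean ± SD of three experiments.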

[2] = (§1) Cytotoxicity against mouse RAW264.7 cells assessed as cell survival rate at 10 uM; format: cell-based; conditions: RAW264.7 cells, read-out: Activity
RAW264.7 [3] = experiment: Antiinflammatory activity in mouse RAW264.7 cells assessed as decrease in LPS-induced IL-6 secretion at 10 microM incubated for 30 mins followed by LPS stimulation and measured after 24 hrs by ELISA relative to control; format: functional; conditions: RAW264.7, 24.5 h, time 1470 min
Method in brief: (§2)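 RAW264.7 cells in DMEM with 10% FBS at 37 °C, 5% CO₂; pretreated with 10 μM for 30 min, then LPS 0.5 μg/mL for 24 h. Medium TNF-α and IL-6 measured by ELISA and normalized to total protein of viable cells; percent inhibition, mean ± SD of three experiments.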

RAW264.7 [4] = experiment: as §1; format: cell-based; conditions: raw264.7, 10 µM
[5] = Octanol-water partition coefficient, logP of compound; format: physicochemical
RAW264.7 [6] = experiment: Antiinflammatory activity in mouse RAW264.7 cells assessed as decrease in LPS-induced TNF-alpha secretion at 10 microM incubated for 30 mins followed by LPS stimulation and measured after 24 hrs by ELISA relative to control; format: functional; conditions: RAW264.7, 24.5 h, time 1470 min; method in brief: as §2
[7] = Aqueous kinetic solubility of compound at pH 7.4; format: physicochemical; conditions: read-out: Kinetic_solubility

Row | Structure (SMILES) | viability at 24 h, 10 µM [1] | viability at 10 µM [2] | inhibition at 10 µM (RAW264.7 [3]) | Activity (RAW264.7 [4]) | logP [5] | inhibition at 10 µM (RAW264.7 [6]) | solubility kinetic [7]
1 | C=CCc1cc(/C=C2\CN(Cc3ccccc3)C/C(=C\c3ccc(O)c(CC=C)c3)C2=O)ccc1O | 62.1% | < 70% | 45.8% |  |  |  | 
2 | C=CCc1cc(/C=C2\CN(C(=O)c3c(Cl)cccc3Cl)C/C(=C\c3ccc(O)c(CC=C)c3)C2=O)ccc1O | 79.6% |  | 79.6% | Non-Toxic |  |  | 
3 | C=CCc1cc(/C=C2\CN(C3CC3)C/C(=C\c3ccc(N4CCCC4)cc3)C2=O)ccc1O | 95.5% |  | 49.9% |  | 4.33 | 17.6% | 
4 | C=CCc1cc(/C=C2\CN(C(=O)c3ccc(C)cc3)C/C(=C\c3ccc(O)c(CC=C)c3)C2=O)ccc1O | 70.1% |  | 81.5% | Non-Toxic |  |  | 
5 | C=CCc1cc(/C=C2\CN(C)C/C(=C\c3ccc(O)c(CC=C)c3)C2=O)ccc1O | 80.3% |  | 57.1% | Non-Toxic |  |  | 
6 | C=CCc1cc(/C=C2\CN(CC)C/C(=C\c3ccc(O)c(CC=C)c3)C2=O)ccc1O | 79.6% |  | 67.6% | Non-Toxic |  |  | 
7 | C=CCc1cc(/C=C2\CN(C3CC3)C/C(=C\c3ccc(N(C)C)cc3)C2=O)ccc1O | 89.4% |  | 74.4% |  | 3.5 | 35% | 17.1 mg/mL (≈ 41.2 mM)
8 | C=CCc1cc(/C=C2\CNC/C(=C\c3ccc(O)c(CC=C)c3)C2=O)ccc1O | 77.9% |  | 44.4% | Non-Toxic |  |  | 
9 | C=CCc1cc(/C=C2\CN(C(C)C)C/C(=C\c3ccc(O)c(CC=C)c3)C2=O)ccc1O | 85.1% |  | 71.6% | Non-Toxic |  |  | 
